The subject of assay [1] is Mus musculus. Put plainly: Anti-seizure activity was evaluated by Subcutaneous pentylenetetrazole seizure test at dose 100 mg/kg after 4.0 hours; +++ denotes antiseizure activity. The format is functional, organism-based. Further details: dose 100 mg/kg. An outline of the steps: (§1)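 Phase I screen in mice: ip dosing at 30, 100, 300 and 600 mg/kg in 30% PEG 400, read 0.5 h and 4 h after. Pentylenetetrazol given sc at CD97 (85 mg/kg). Protection means no clonic spasm of at least 5 s over 30 min. Scored ++++ to + for 30 to 600 mg/kg.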

Assay [2] is filed under the species Mus musculus. Put plainly: Time to peak activity was evaluated by Maximal electroshock seizure test in hours. The format is functional.
Assay [3] deals with Mus musculus. Put plainly: Anti-seizure activity was evaluated by Neurologic toxicity (rotarod test) at dose 600 mg/kg after 4.0 hours; + denotes neurotoxicity. The format is functional, organism-based. Details: dose 600 mg/kg. An outline of the steps: (§2)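 Phase I neurotoxicity in mice by rotorod ataxia test. Compound given ip at 30, 100, 300 or 600 mg/kg in 30% PEG 400, read 0.5 h and 4 h after. Scored ++++ to + for toxicity at 30 to 600 mg/kg; - means no toxicity.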

The test system of assay [4] is Mus musculus. Put plainly: Anti-seizure activity was evaluated by Maximal electroshock seizure (MES) test at dose 100 mg/kg after 0.5 hours; +++ denotes antiseizure activity. The format is functional, organism-based. Details: dose 100 mg/kg. In outline: (§3)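 Phase I screen in mice: ip injection at 30, 100, 300 and 600 mg/kg in 30% PEG 400 (0.01 mL/g). Test run 0.5 h and 4 h after dosing. 60-Hz AC, 50 mA, via corneal electrodes for 0.2 s. Protection means abolition of hind-leg tonic extension. Scored ++++ to + for activity at 30 to 600 mg/kg.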

Assay [5] concerns Mus musculus. Put plainly: Anti-seizure activity was evaluated by Neurologic toxicity (rotarod test) at dose 600 mg/kg after 0.5 hours; + denotes neurotoxicity. The format is functional, organism-based. Details: dose 600 mg/kg. An outline of the steps:
as §2

Assay [6] deals with Mus musculus. As to the kind of experiment: Median toxic dose was evaluated by […] through intraperitoneal administration. The format is functional.
The species entered for assay [7] is Rattus norvegicus. Put plainly: Protective index (TD50/ED50) was determined against scMet induced seizure in rat. The format is functional. An outline of the steps:
(§4)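 Oral dosing in 30% PEG 400: phase IV in mice (0.01 mL/g), phase VI in Sprague-Dawley rats (0.004 mL/g). ED50/TD50 found as in phase II, at the stated time of peak effect. MES current 50 mA in mice, 150 mA in rats. Toxicity by rotorod in mice; positional sense, gait and stance in rats. PI = TD50/ED50.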

The species named for assay [8] is Rattus norvegicus. Put plainly: Protective index (TD50/ED50) was determined against MES induced seizure in rat. The format is functional. An outline of the steps:
as §4

The test system of assay [9] is Mus musculus. As to the kind of experiment: Median effective dose was evaluated by subcutaneous pentylenetetrazole seizure test through intraperitoneal administration. The format is functional. An outline of the steps: (§5)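 Phase II in mice, ip dosing in 30% PEG 400. Groups of 6-12 mice per dose until at least three points fall in 10-90% protection. […] MES: 50 mA, 0.2 s corneal. scMet: pentylenetetrazol 85 mg/kg sc.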

For assay [10], the system named is Mus musculus. As to the kind of experiment: Median effective dose was evaluated by Maximal electroshock seizure test through intraperitoneal administration. The format is functional. The note with it: ip. An outline of the steps:
as §5

Assay [11] relates to Mus musculus. Put plainly: Anti-seizure activity was evaluated by Subcutaneous pentylenetetrazole seizure test at dose 600 mg/kg after 0.5 hours; + denotes neurotoxicity. Further details: dose 600 mg/kg. The format is functional, organism-based. An outline of the steps:
as §1

The species named for assay [12] is Mus musculus. Put plainly: Time to peak toxicity was evaluated by Maximal electroshock seizure test in hours. The format is functional.
Assay [13] deals with Mus musculus. As to the kind of experiment: Anti-seizure activity was evaluated by Subcutaneous pentylenetetrazole seizure test at dose 300 mg/kg after 0.5 hours; ++ denotes antiseizure activity. Further details: dose 300 mg/kg. The format is functional, organism-based. An outline of the steps:
as §1

Assay [14] relates to Mus musculus. As to the kind of experiment: Anti-seizure activity was evaluated by Subcutaneous pentylenetetrazole seizure test at dose 300 mg/kg after 4.0 hours; ++ denotes antiseizure activity. Details: dose 300 mg/kg. The format is functional, organism-based. An outline of the steps:
as §1

Assay [15] has as its system Mus musculus. Put plainly: Anti-seizure activity was evaluated by Maximal electroshock seizure (MES) test at dose 100 mg/kg after 4.0 hours; +++ denotes antiseizure activity. The format is functional, organism-based. Details: dose 100 mg/kg. In outline:
as §3

Assay [16] relates to Mus musculus. As to the kind of experiment: Anti-seizure activity was evaluated by Neurologic toxicity (rotarod test) at dose 300 mg/kg after 0.5 hours; ++ denotes antiseizure activity. The format is functional, organism-based. Details: dose 300 mg/kg. An outline of the steps:
as §2

With `O=C(Cc1ccc(Br)cc1)NS(=O)(=O)C(F)(F)F`, the Activity result in the assay with Mus musculus [1], in the assay with Mus musculus [3], in the assay with Mus musculus [4], with Mus musculus [5] and in the assay on Mus musculus [11] was “Antiseizure activity” throughout. The TPE in the assay listed under Mus musculus [2] amounted to 4; in the assay filed under Mus musculus [12], 2. Further, the TD50 in the assay on Mus musculus [6] turned out to be 291 mg/kg. The PI is on record as 5.3 in the assay listed under Rattus norvegicus [7] and 13 in the assay filed under Rattus norvegicus [8]. The ED50 with Mus musculus [9] came to 55 mg/kg; with Mus musculus [10], 23 mg/kg.

In the case of `COc1cccc(CC(=O)NS(=O)(=O)C(F)(F)F)c1`, the TPE in the assay listed under Mus musculus [2] and in the assay filed under Mus musculus [12] was 2 each time. The Activity entry in the assay on Mus musculus [13], in the assay with Mus musculus [3], in the assay with Mus musculus [4], in the assay with Mus musculus [14], in the assay on Mus musculus [5] and in the assay on Mus musculus [15] was “Antiseizure activity” each time. Also, the TD50 in the assay with Mus musculus [6] turned out to be 325 mg/kg. Further, the PI was determined as 4.2 in the assay filed under Rattus norvegicus [7] and 17 in the assay filed under Rattus norvegicus [8]. Besides, the ED50 was determined as 77 mg/kg in the assay with Mus musculus [9] and 19 mg/kg with Mus musculus [10].

On to `O=C(Cc1ccc([N+](=O)[O-])cc1)NS(=O)(=O)C(F)(F)F`, for which the values for the TPE in the assay listed under Mus musculus [2] and in the assay filed under Mus musculus [12] were 4 and 6, respectively. Besides, the Activity result with Mus musculus [13], with Mus musculus [3], in the assay on Mus musculus [4] and with Mus musculus [16] was “Antiseizure activity” in each case. In the assay with Mus musculus [6], this molecule came in with a TD50 of 482 mg/kg. Also, the PI in the assay listed under Rattus norvegicus [7] turned out to be 24; in the assay filed under Rattus norvegicus [8] it was 39. The 50% effective dose (ED50) in the assay with Mus musculus [9] stood at 20 mg/kg; in the assay on Mus musculus [10], 12 mg/kg.

(Values after ChEMBL document CHEMBL1129543, “Synthesis and evaluation of N-(phenylacetyl)trifluoromethanesulfonamides as anticonvulsant agents” (J Med Chem, 1996).)
